Assay results reported in ChEMBL document CHEMBL4130484, “Identification and optimization of novel 6-acylamino-2-aminoquinolines as potent Hsp90 C-terminal inhibitors” (Eur J Med Chem, 2017).
Converted amounts (≈) assume the structure as drawn. The source made the active and inactive calls. The calls are words filed in the database; no cut-off is given here.

How the values were obtained:
MCF7 [1] = experiment: Growth inhibition of human MCF7 cells at 50 uM incubated for 72 hrs by MTT assay; format: functional; settings: MCF7, 72 h, read-out: GI
In short: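 MTT screen in MCF7 cells at a single concentration of 50 µM; growth inhibition rate recorded.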

MCF7 [2] = experiment: Antiproliferative activity against human MCF7 cells incubated for 72 hrs by MTT assay; format: functional, cell-based; settings: MCF7, 72 h
In short: (§1)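 MTT antiproliferation assay in MCF7 and SKBr3 breast cancer cells; IC50 determined.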

SK-BR-3 = experiment: Antiproliferative activity against human SKBR3 cells incubated for 72 hrs by MTT assay; format: functional, cell-based; settings: SK-BR-3, 72 h; in short: as §1
[3] = Permeability coefficient of the compound at pH 7.4 by double-sink PAMPA; format: ADME; settings: read-out: permeability
In short: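 Double-sink PAMPA at pH 7.4 on a PAMPA Explorer instrument; Pe reported as mean ± SD, n = 3.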

[4] = Distribution coefficient, log D of the compound at pH 7.4; format: physicochemical; settings: octanol/water
In short: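 Log D at pH 7.4 measured on a PULSE platform.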

[5] = Intrinsic aqueous solubility of the compound; format: physicochemical
In short: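 Intrinsic aqueous solubility determined on a Gemini Profiler instrument.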

[6] = biological target: T1, Heat shock protein HSP90 (Homo sapiens) (UniProt P07900+P08238); experiment: Inhibition of HSP90 C-terminal in human MCF7 cells assessed as reduction in Akt protein expression at 5 to 20 uM incubated for 24 hrs by Western blot method; format: cell-based
In short: (§2)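 MCF7 cells incubated 24 h with various concentrations, then client protein levels read by Western blot. β-Actin served as loading control. AT13387 (1.0 µM), an N-terminal Hsp90 inhibitor, was the positive control.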

[7] = biological target: T1, Heat shock protein HSP90 (Homo sapiens); experiment: Inhibition of HSP90 C-terminal in human MCF7 cells assessed as reduction in ERK protein expression at 5 to 20 uM incubated for 24 hrs by Western blot method; format: cell-based; in short: as §2
[8] = biological target: T1, Heat shock protein HSP90 (Homo sapiens); experiment: Inhibition of HSP90 C-terminal in human MCF7 cells assessed as reduction in CDK6 protein expression at 5 to 20 uM incubated for 24 hrs by Western blot method; format: cell-based; in short: as §2

SMILES | inhibition of growth at 50 µM (MCF7 [1]) | IC50 (MCF7 [2]) | IC50 (SK-BR-3) | further results
CCN1CCN(Cc2nc3ccc(NC(=O)c4ccc(OC)cc4)cc3n2C(C)C)CC1 | 55% | – | – | –
Cc1cc(N2CCOCC2)nc2ccc(NC(=O)c3ccc(Cl)c(Cl)c3)cc12 | – | 12 µM | 15.1 µM | –
Cc1cc(N(C)C)nc2ccc(NC(=O)c3ccc(Cl)c(Cl)c3)cc12 | – | 33.3 µM | > 50 µM | –
COc1cc(NC(=O)N2CCC(CC(=O)NCCN3CCCC3)CC2)cc(OC)c1OC | < 50% | – | – | –
CCNc1cc(C)c2cc(NC(=O)c3ccc(Cl)c(Cl)c3)ccc2n1 | – | 48.6 µM | 28.2 µM | –
CCN1CCN(c2cc(C)c3cc(NC(=O)c4ccc(Cl)c(Cl)c4)ccc3n2)CC1 | – | 1.38 µM | 2.16 µM | Papp [3]: 25.9 ×10⁻⁶ cm/s; logD [4]: 3.67; solubility [5]: 11.3 µg/mL (≈ 25.5 µM)
CCc1ccc(C(=O)Nc2ccc3nc(N4CCN(CC)CC4)cc(C)c3c2)cc1 | – | 3.06 µM | 9.85 µM | –
CCN(CC)CCOC(=O)c1ccc(NC(=O)C2=CC3C(c4ccccc4F)=NN(C)C3S2)cc1 (centres undefined) | 99.6% | 5.38 µM | 4.99 µM | inhibition [6]: inactive; inhibition [7]: inactive; inhibition [8]: inactive
CCN(CC)CCOC(=O)c1ccc(NC(=O)c2ccc(OC)cc2)cc1 | < 50% | – | – | –
CCN1CCN(c2cc(C)c3cc(NC(=O)c4ccccc4OC)ccc3n2)CC1 | – | 13.2 µM | 15.7 µM | –
COc1ccc(C(=O)Nc2ccc3nc(CN4CCN(C)CC4)n(C)c3c2)cc1OC | 50.8% | – | – | –
CCN1CCN(c2cc(C)c3cc(NC(=O)c4ccc(F)c(F)c4)ccc3n2)CC1 | – | 5.23 µM | 1.98 µM | –
CCN1CCN(c2cc(C)c3cc(NC(=O)c4ccc(Cl)cc4)ccc3n2)CC1 | – | 1.53 µM | 3.02 µM | –
CCN1CCN(c2cc(C)c3cc(NC(=O)c4ccccc4Cl)ccc3n2)CC1 | – | > 50 µM | > 50 µM | –
COc1ccc(C(=O)Nc2nc(CC(=O)N3CCN(c4ccccc4)CC3)cs2)cc1OC | < 50% | – | – | –
CCN1CCN(c2cc(C)c3cc(NC(=O)c4cccc(C)c4)ccc3n2)CC1 | – | 7.8 µM | 13.7 µM | –
COc1ccc(C(=O)Nc2ccc3nc(SCC(=O)N4CCCC4)sc3c2)cc1 | 62.5% | – | – | –
Cc1cc(N2CCN(C)CC2)nc2ccc(NC(=O)c3ccc(Cl)c(Cl)c3)cc12 | – | 3 µM | 6.32 µM | –
CCN1CCN(c2cc(C)c3cc(NC(=O)c4ccc[nH]4)ccc3n2)CC1 | – | 14.7 µM | 13.2 µM | –
COc1ccc(-c2noc(C(=O)NCc3ccc(CN4CCOCC4)cc3)n2)cc1OC | < 50% | – | – | –
CCN1CCN(C(=O)CSCc2nnc(C(=O)Nc3ccc(OC)cc3)s2)CC1 | < 50% | – | – | –

SMILES | inhibition of growth at 50 µM (MCF7 [1]) | IC50 (MCF7 [2]) | IC50 (SK-BR-3) | further results
CCN1CCN(c2cc(C)c3cc(NC(=O)c4ccccc4F)ccc3n2)CC1 | – | 32.6 µM | 38.1 µM | –
CCN1CCN(c2cc(C)c3cc(NC(=O)c4cccc(Cl)c4)ccc3n2)CC1 | – | 3.82 µM | 17.8 µM | –
COc1ccc(C(=O)Nc2cnn(-c3ncc(N4CCSCC4)cn3)c2)cc1F | < 50% | – | – | –
O=C(Nc1nc(C(=O)NCCN2CCCCC2)cs1)c1ccc2c(c1)OCO2 | < 50% | – | – | –
Cc1cc(N2CCCC2)nc2ccc(NC(=O)c3ccc(Cl)c(Cl)c3)cc12 | – | 26.3 µM | 43.4 µM | –
CCN1CCN(c2cc(C)c3cc(NC(=O)c4ccc5ccccc5n4)ccc3n2)CC1 | – | 7.06 µM | 3.76 µM | –
Cc1cc(NCCN2CCCC2)nc2ccc(NC(=O)c3ccc(Cl)c(Cl)c3)cc12 | – | 1.28 µM | 9.53 µM | Papp [3]: 20.8 ×10⁻⁶ cm/s; logD [4]: 1.72; solubility [5]: 84.5 µg/mL (≈ 191 µM)
COCc1nnc(C(=O)Nc2ccc(C(=O)NCCCN3CCCCC3)cc2)s1 | < 50% | – | – | –
CCN1CCN(c2cc(C)c3cc(NC(=O)c4ccc(OC)c(OC)c4)ccc3n2)CC1 | – | 3.65 µM | 2.71 µM | –
Cc1cc(NCCN2CCN(C)CC2)nc2ccc(NC(=O)c3ccc(Cl)c(Cl)c3)cc12 | – | 1.7 µM | 2.69 µM | Papp [3]: 7.71 ×10⁻⁶ cm/s; logD [4]: 1.73; solubility [5]: 106 µg/mL (≈ 224 µM)
CCCOc1cccc(C(=O)NC(=S)Nc2ccc(N3CCCCC3)c(Cl)c2)c1 | < 50% | – | – | –
CCN1CCN(c2cc(C)c3cc(NC(=O)c4cc5ccccc5[nH]4)ccc3n2)CC1 | – | 2.95 µM | 2.55 µM | –
CCN1CCN(c2cc(C)c3cc(NC(=O)c4ccc(OC)cc4)ccc3n2)CC1 | – | 7.69 µM | 9 µM | –
CCN1CCN(c2cc(C)c3cc(NC(=O)c4ccc(C)cc4)ccc3n2)CC1 | – | 6.74 µM | 11.4 µM | –
Cc1cc(NCCN2CCOCC2)nc2ccc(NC(=O)c3ccc(Cl)c(Cl)c3)cc12 | – | 5.23 µM | 9.16 µM | Papp [3]: 49.8 ×10⁻⁶ cm/s; logD [4]: 2.64; solubility [5]: 76.2 µg/mL (≈ 166 µM)
CCN1CCN(c2cc(C)c3cc(NC(=O)c4ccccc4C)ccc3n2)CC1 | – | 10.9 µM | 29.2 µM | –
CCN1CCN(c2cc(C)c3cc(NC(=O)c4cccc(Br)c4)ccc3n2)CC1 | – | 11.6 µM | 13.3 µM | –
CCN(CC)c1cc(C)c2cc(NC(=O)c3ccc(Cl)c(Cl)c3)ccc2n1 | – | > 50 µM | 41.2 µM | –
COc1ccc(NC(=O)c2nnc(COCC(=O)NCCN(C)C)s2)cc1 | < 50% | – | – | –
CCN1CCN(c2cc(C)c3cc(NC(=O)c4ccc5c(c4)OCO5)ccc3n2)CC1 | – | 4.61 µM | 12.6 µM | –
O=C(NCCCN1CCOCC1)c1ccc(NC(=O)c2nnc(COc3ccccc3)s2)cc1 | 50.6% | – | – | –

SMILES | inhibition of growth at 50 µM (MCF7 [1]) | IC50 (MCF7 [2]) | IC50 (SK-BR-3) | further results
O=C(Nc1nc(C(=O)NCCCN2CCCC2=O)cs1)c1ccc2c(c1)OCO2 | < 50% | – | – | –
CCN1CCN(c2cc(C)c3cc(NC(=O)c4ccc(F)cc4)ccc3n2)CC1 | – | 4.03 µM | 19.8 µM | –
CCN1CCN(c2cc(C)c3cc(NC(=O)c4ccco4)ccc3n2)CC1 | – | 41.2 µM | 37.5 µM | –
Cc1cc(NCCN(C)C)nc2ccc(NC(=O)c3ccc(Cl)c(Cl)c3)cc12 | – | 2.55 µM | 6.67 µM | Papp [3]: 3.13 ×10⁻⁶ cm/s; logD [4]: 1.47; solubility [5]: 122 µg/mL (≈ 292 µM)
Cc1cc(N2CCN(C(C)C)CC2)nc2ccc(NC(=O)c3ccc(Cl)c(Cl)c3)cc12 | – | 1.71 µM | 6.68 µM | –
CCN1CCN(c2cc(C)c3cc(NC(=O)c4ccccc4)ccc3n2)CC1 | – | 14.2 µM | 18.4 µM | –
CCn1c(C(=O)NCCN2CCOCC2)cc2cc(NC(=O)c3ccc(F)cc3)ccc21 | < 50% | – | – | –
Cc1oc2ncn(CC(C)C)c(=O)c2c1C(=O)Nc1ccc(C(=O)NCCN2CCCC2)nc1 | 90.4% | 8.41 µM | 8.09 µM | inhibition [6]: inactive; inhibition [7]: inactive; inhibition [8]: inactive
CCN1CCN(c2cc(C)c3cc(NC(=O)c4cccc(F)c4)ccc3n2)CC1 | – | 8.92 µM | 24.9 µM | –
CCN(CC)CCNc1cc(C)c2cc(NC(=O)c3ccc(Cl)c(Cl)c3)ccc2n1 | – | 1.42 µM | 3.71 µM | Papp [3]: 28.1 ×10⁻⁶ cm/s; logD [4]: 1.66; solubility [5]: 95.2 µg/mL (≈ 214 µM)
CNc1cc(C)c2cc(NC(=O)c3ccc(Cl)c(Cl)c3)ccc2n1 | – | 2.52 µM | 6.35 µM | –
Cc1cc(N2CCCCC2)nc2ccc(NC(=O)c3ccc(Cl)c(Cl)c3)cc12 | – | 31.1 µM | 42.5 µM | –
CCN1CCN(c2cc(C)c3cc(NC(=O)c4ccc(Br)cc4)ccc3n2)CC1 | – | 5.94 µM | 6.31 µM | –
CCN1CCN(c2cc(C)c3cc(NC(=O)c4ccncc4)ccc3n2)CC1 | – | > 50 µM | > 50 µM | –
CCN1CCN(CCCNC(=O)c2nc(-c3nn(-c4ccc(C)cc4)c(=O)n(C)c3=O)no2)CC1 | < 50% | – | – | –
CC(C)c1cc(C(=O)N2Cc3ccc(CN4CCN(C)CC4)cc3C2)c(O)cc1O [ONALESPIB] | – | 0.032 µM | 0.045 µM | –
CCN1CCN(c2cc(C)c3cc(NC(=O)c4cc(Cl)cc(Cl)c4)ccc3n2)CC1 | – | 6.09 µM | 2.66 µM | –
CCN1CCN(c2cc(C)c3cc(NC(=O)c4ccccc4Br)ccc3n2)CC1 | – | 27.5 µM | 39.2 µM | –
CCN1CCN(c2cc(C)c3cc(NC(=O)c4cccc(OC)c4)ccc3n2)CC1 | 96.9% | 4.86 µM | 3.33 µM | inhibition [6]: Active; inhibition [7]: Active; inhibition [8]: Active
CCc1ccccc1C(=O)Nc1ccc2nc(N3CCN(CC)CC3)cc(C)c2c1 | – | 15.8 µM | 23.9 µM | –
CCN1CCN(c2cc(C)c3cc(NC(=O)c4cccnc4)ccc3n2)CC1 | – | 26.6 µM | 10.6 µM | –
